Values after ≈ are worked out from the molar mass of the structure shown.
What was measured:
Assay type in all cases: functional
[1] = tested on: Escherichia coli; assay: Potency against Escherichia coli (H560)
[2] = tested on: Escherichia coli; assay: Minimum inhibitory concentration against Escherichia coli (vogel)
Procedure, shortened: (§1)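 MICs were determined by standard microtitration against a panel of 11 bacterial strains. Aqueous stock solutions were prepared with 0.1 N sodium or potassium hydroxide.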

[3] = tested on: Streptococcus pneumoniae; assay: Minimum inhibitory concentration against Streptococcus pneumoniae (SV-1).; procedure, shortened: as §1
[4] = tested on: Enterobacter; assay: Minimum inhibitory concentration against gram-negative enterobacteriaceae.
Procedure, shortened: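 This value is the geometric mean of microtitration MICs for the Gram-negative Enterobacteriaceae strains in the 11-organism panel. Aqueous stocks were prepared in 0.1 N sodium or potassium hydroxide.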

[5] = tested on: Enterococcus faecalis; assay: Minimum inhibitory concentration against Streptococcus faecalis (MGH-2).; procedure, shortened: as §1
[6] = tested on: Providencia rettgeri; assay: Minimum inhibitory concentration against Providencia rettgeri. (M1771); procedure, shortened: as §1
[7] = tested on: Klebsiella pneumoniae; assay: Minimum inhibitory concentration against Klebsiella pneumoniae (MGH-2); procedure, shortened: as §1
[8] = tested on: Mus musculus; assay: In vivo activity against Pseudomonas aeruginosa (sc); conditions: read-out: PD50
Procedure, shortened: (§2)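 Median protective dose (PD50, mg/kg) measured in acute, lethal, systemic infections in female Charles River CD-1 mice. A single dose of compound was given at the time of bacterial challenge. Aqueous stock solutions were made with 0.1 N sodium or potassium hydroxide.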

[9] = tested on: Staphylococcus aureus; assay: Minimum inhibitory concentration against Staphylococcus aureus (H-228).; procedure, shortened: as §1
[10] = tested on: Escherichia coli; assay: Potency against Gram-negative mean
[11] = tested on: Mus musculus; assay: In vivo activity against Pseudomonas aeruginosa (po); conditions: read-out: PD50; procedure, shortened: as §2
[12] = tested on: Mus musculus; assay: In vivo activity against Streptococcus pyogenes (po); conditions: read-out: PD50; procedure, shortened: as §2
[13] = tested on: Mus musculus; assay: In vivo activity against Streptococcus pyogenes (sc); conditions: read-out: PD50; procedure, shortened: as §2
[14] = tested on: Enterobacter cloacae; assay: Minimum inhibitory concentration against Enterobacter cloacae. (MA2446).
[15] = tested on: Escherichia coli; assay: Minimum inhibitory concentration against Escherichia coli (H560); procedure, shortened: as §1
[16] = tested on: Pseudomonas aeruginosa; assay: Minimum inhibitory concentration against Pseudomonas aeruginosa. (UI-18); procedure, shortened: as §1
[17] = tested on: Streptococcus pyogenes; assay: Minimum inhibitory concentration against Streptococcus pyogenes (C203).; procedure, shortened: as §1
[18] = tested on: Mus musculus; assay: In vivo activity against Escherichia coli (po); conditions: read-out: PD50; procedure, shortened: as §2
[19] = tested on: Mus musculus; assay: In vivo activity against Streptococcus pneumoniae (po); conditions: read-out: PD50; procedure, shortened: as §2
[20] = tested on: Staphylococcus aureus; assay: Minimum inhibitory concentration against Staphylococcus aureus (UC76).; procedure, shortened: as §1
[21] = tested on: Mus musculus; assay: In vivo activity against Escherichia coli (sc); conditions: read-out: PD50; procedure, shortened: as §2
[22] = tested on: Mus musculus; assay: In vivo activity against Streptococcus pneumoniae (sc); conditions: read-out: PD50; procedure, shortened: as §2
[23] = tested on: Enterobacter; assay: Minimum inhibitory concentration as geometric mean calculated for the gram-negative enterobacteriaceae.
Procedure, shortened: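 MICs were determined by standard microtitration. The value is the geometric mean of the MICs across the Gram-negative Enterobacteriaceae strains in the test panel.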

CCNCC1CCN(c2c(F)cc3c(=O)c(C(=O)O)cn(CC)c3c2F)C1 (configuration not stated) [MERAFLOXACIN]
Log [1]: 6.59 1/M MIC
MIC [2]: 0.1 µg/mL (≈ 0.264 µM)
MIC [3]: 0.1 µg/mL (≈ 0.264 µM)
MIC [4]: 0.17 µg/mL (≈ 0.448 µM)
MIC [5]: 0.1 µg/mL (≈ 0.264 µM)
MIC [6]: 0.4 µg/mL (≈ 1.05 µM)
MIC [7]: 0.2 µg/mL (≈ 0.527 µM)
ED50 [8]: 76 mg/kg
MIC [9]: 0.1 µg/mL (≈ 0.264 µM)
Log [10]: 6.35 1/M MIC
ED50 [11]: > 200 mg/kg
ED50 [12]: 9 mg/kg
ED50 [13]: 3 mg/kg
MIC [14]: 0.2 µg/mL (≈ 0.527 µM)
MIC [15]: 0.1 µg/mL (≈ 0.264 µM)
MIC [16]: 1.6 µg/mL (≈ 4.22 µM)
MIC [17]: 0.1 µg/mL (≈ 0.264 µM)
ED50 [18]: 12 mg/kg
ED50 [19]: 20 mg/kg
MIC [20]: 0.05 µg/mL (≈ 0.132 µM)
ED50 [21]: 2 mg/kg
ED50 [22]: 4 mg/kg

CCn1cc(C(=O)O)c(=O)c2cc(F)c(N3CCNCC3)cc21 [NORFLOXACIN]
MIC [2]: 0.025 µg/mL (≈ 0.0783 µM)
MIC [3]: 1.6 µg/mL (≈ 5.01 µM)
MIC [5]: 1.6 µg/mL (≈ 5.01 µM)
MIC [6]: 0.05 µg/mL (≈ 0.157 µM)
MIC [23]: 0.06 µg/mL (≈ 0.188 µM)
MIC [7]: 0.05 µg/mL (≈ 0.157 µM)
ED50 [8]: 11 mg/kg
MIC [9]: 0.8 µg/mL (≈ 2.51 µM)
ED50 [11]: 76 mg/kg
ED50 [12]: > 100 mg/kg
ED50 [13]: 45 mg/kg
MIC [14]: 0.1 µg/mL (≈ 0.313 µM)
MIC [15]: 0.1 µg/mL (≈ 0.313 µM)
MIC [16]: 0.2 µg/mL (≈ 0.626 µM)
MIC [17]: 0.8 µg/mL (≈ 2.51 µM)
ED50 [18]: 4 mg/kg
ED50 [19]: > 100 mg/kg
MIC [20]: 0.05 µg/mL (≈ 0.157 µM)
ED50 [21]: 0.6 mg/kg
ED50 [22]: > 100 mg/kg
